{"data": "Measurements of several laboratories", "note": "Protocols differ between the studies behind these lines."}
{"SMILES": "Cc1c2c(nn1C)CSCc1cc(n(C)n1)CSc1cc(c3ccccc3c1)OCCCc1c(C(=O)O)n(C)c3c-2c(Cl)ccc13", "target or system": "Staphylococcus epidermidis", "assay": "microbial growth, broth dilution", "setting": "clinical isolate", "measurement": "MIC90", "value": "12.5 µM"}
{"SMILES": "Cc1ccc2[nH]nc(-c3nnc(Nc4ccc(Cl)c(Br)c4)s3)c2c1", "target or system": "Staphylococcus epidermidis", "assay": "microbial growth", "test system": "ATCC12228", "measurement": "MIC", "value": "235 µg/mL"}
{"SMILES": "O=C(Nc1ccc(Cl)cc1)C1CCCN(C(=O)c2cc(C(F)(F)F)cc(C(F)(F)F)c2)C1 (racemic)", "target or system": "OCI-Ly1", "assay": "cell growth or viability, ATP luminescence", "setting": "1 µM, 5 days", "measurement": "viability", "value": "161%"}
{"SMILES": "Cc1n[nH]c2ccc3nc(-c4ccc(C(=O)NCCN(C)C)cc4)c4c(c3c12)CCCCC4", "target or system": "K562", "assay": "cell growth or viability, resazurin", "setting": "72 h", "measurement": "GI50", "value": "2.9 µM"}
{"SMILES": "CC(=O)NC[C@H]1CN(c2ccc(N3CCOCC3)c(F)c2)C(=O)O1", "target or system": "Staphylococcus epidermidis", "assay": "microbial growth", "test system": "MRSE", "setting": "clinical isolate", "measurement": "MIC90", "value": "2 µg/mL"}
{"SMILES": "COC(=O)CNC(=O)C(=O)OC", "target or system": "OCI-Ly1", "assay": "cell growth or viability, ATP luminescence", "setting": "1 µM, 5 days", "measurement": "viability", "value": "146%"}
{"SMILES": "CCCCCCCCCCCCCCCCCCOc1ccc(CC(=O)OCC[N+]2(C)CCCCC2)cc1", "target or system": "HOP-92", "assay": "cell growth or viability, SRB", "setting": "10 µM", "measurement": "inhibition", "value": "2.18%"}
{"SMILES": "O=C(Nc1cccc(Br)c1)c1cccc(S(=O)(=O)N2CCCCCC2)c1", "target or system": "OCI-Ly1", "assay": "cell growth or viability, ATP luminescence", "setting": "0.5 µM, 5 days", "measurement": "viability", "value": "157%"}
{"SMILES": "CCCCCCCCCCCCCCCCCCOc1ccccc1CC(=O)OCC[N+]1(C)CCCCC1", "target or system": "HOP-62", "assay": "cell growth or viability, SRB", "setting": "10 µM", "measurement": "inhibition", "value": "30%"}
{"SMILES": "O=C(NO)c1ccc(CC(=O)N(CCO)c2ccccc2)cc1", "target or system": "OCI-Ly1", "assay": "cell growth or viability, ATP luminescence", "setting": "1 µM, 5 days", "measurement": "viability", "value": "74.7%"}
{"SMILES": "Cc1n[nH]c2ccc3nc(-c4ccc(C(=O)NCCN(C)C)cc4F)c4c(c3c12)CCCC4", "target or system": "K562", "assay": "cell growth or viability, resazurin", "setting": "72 h", "measurement": "GI50", "value": "0.772 µM"}
{"SMILES": "O=C(CCCCCCSc1ccc2ccccc2c1)NO", "target or system": "OCI-Ly1", "assay": "cell growth or viability, ATP luminescence", "setting": "0.5 µM, 5 days", "measurement": "viability", "value": "173%"}
{"SMILES": "CN[C@H](CC(C)C)C(=O)N[C@H]1C(=O)N[C@@H](CC(N)=O)C(=O)N[C@H]2C(=O)N[C@H]3C(=O)N[C@H](C(=O)N[C@H](C(=O)O)c4cc(O)cc(O)c4-c4cc3ccc4O)[C@H](O)c3ccc(c(Cl)c3)Oc3cc2cc(c3O[C@@H]2O[C@H](CO)[C@@H](O)[C@H](O)[C@H]2O[C@H]2C[C@](C)(N)[C@H](O)[C@H](C)O2)Oc2ccc(cc2Cl)[C@H]1O", "target or system": "Staphylococcus epidermidis", "assay": "microbial growth", "setting": "clinical isolate", "measurement": "MIC50", "value": "0.5 µg/mL"}
{"SMILES": "CN(C)CCN(C)C(=O)c1ccc(-c2nc3ccc4[nH]ncc4c3c3c2CCCCC3)cn1", "target or system": "K562", "assay": "cell growth or viability, resazurin", "setting": "72 h", "measurement": "GI50", "value": "9.2 µM"}
{"SMILES": "CCCCCCCCCCCCCCCCCCOc1cccc(CC(=O)OCC[N+](C)(C)C)c1", "target or system": "HOP-92", "assay": "cell growth or viability, SRB", "setting": "10 µM", "measurement": "inhibition", "value": "12.2%"}
{"SMILES": "O=C(NCCN1CCCCC1)c1ccc(-c2nc3ccc4[nH]ncc4c3c3c2CCCC3)cc1", "target or system": "K562", "assay": "cell growth or viability, resazurin", "setting": "72 h", "measurement": "GI50", "value": "7.5 µM"}
{"SMILES": "CCCCCCCCCCCCCCCCCCOc1ccccc1CC(=O)OCCC[N+](C)(C)C", "target or system": "HOP-92", "assay": "cell growth or viability, SRB", "setting": "10 µM", "measurement": "inhibition", "value": "60.4%"}
{"SMILES": "Cc1ccc2[nH]nc(-c3nnc(Nc4ccc(F)cc4)s3)c2c1", "target or system": "Staphylococcus epidermidis", "assay": "microbial growth", "test system": "ATCC12228", "measurement": "MIC", "value": "123 µg/mL"}
{"SMILES": "CCCCCCCCCCCCCCCCCCOc1ccc(CC(=O)OCCC[N+](C)(C)C)cc1", "target or system": "HOP-62", "assay": "cell growth or viability, SRB", "setting": "10 µM", "measurement": "inhibition", "value": "8.58%"}
{"SMILES": "O=C(NC1CCCCC1)c1ccc(-c2nc3ccc4[nH]ncc4c3c3c2CCCC3)cc1", "target or system": "K562", "assay": "cell growth or viability, resazurin", "setting": "72 h", "measurement": "GI50", "value": "> 10 µM"}
{"SMILES": "CCCCCCCCCCCCCCCCCCOc1ccccc1CC(=O)OCC[N+]1(C)CCCC1", "target or system": "HOP-62", "assay": "cell growth or viability, SRB", "setting": "10 µM", "measurement": "inhibition", "value": "46.5%"}
{"SMILES": "CN(C)CCN(C)C(=O)c1ccc(-c2nc3ccc4[nH]ncc4c3c3c2CCCCC3)nc1", "target or system": "K562", "assay": "cell growth or viability, resazurin", "setting": "72 h", "measurement": "GI50", "value": "> 10 µM"}
{"SMILES": "CCCCCCCCCCCCCCCCCCOc1cccc(CC(=O)OCCC[N+](C)(C)C)c1", "target or system": "HOP-92", "assay": "cell growth or viability, SRB", "setting": "10 µM", "measurement": "inhibition", "value": "22.4%"}
{"SMILES": "CN(C)CCN(C)C(=O)c1ccc(-c2nc3ccc4[nH]ncc4c3c3c2CC(F)(F)CC3)cc1", "target or system": "K562", "assay": "cell growth or viability, resazurin", "setting": "72 h", "measurement": "GI50", "value": "6.7 µM"}
{"SMILES": "CC1(C)S[C@@H]2[C@H](NC(=O)[C@H](N)c3ccccc3)C(=O)N2[C@H]1C(=O)O", "target or system": "Staphylococcus epidermidis", "assay": "microbial growth", "setting": "clinical isolate", "measurement": "MIC90", "value": "8 µg/mL"}
{"SMILES": "Cc1ccc2[nH]nc(-c3nnc(Nc4ccc([N+](=O)[O-])cc4)s3)c2c1", "target or system": "Staphylococcus epidermidis", "assay": "microbial growth", "test system": "ATCC12228", "measurement": "MIC", "value": "135 µg/mL"}
{"SMILES": "CN(C)CCNC(=O)c1ccc(-c2nc3ccc4[nH]ncc4c3c3c2CCCCC3)cc1", "target or system": "K562", "assay": "cell growth or viability, resazurin", "setting": "72 h", "measurement": "GI50", "value": "1.5 µM"}
{"SMILES": "C=C[C@]1(C)C[C@@H](OC(=O)CS[C@@H]2C[C@H]3CC[C@@H](C2)N3C)[C@]2(C)[C@H](C)CC[C@]3(CCC(=O)[C@H]32)[C@@H](C)[C@@H]1O", "target or system": "Staphylococcus epidermidis", "assay": "microbial growth", "setting": "clinical isolate", "measurement": "MIC50", "value": "0.0312 µg/mL"}
